# ChEMBL document CHEMBL1135654, “Antitumor agents. 1. Synthesis, biological evaluation, and molecular modeling of 5H-pyrido[3,2-a]phenoxazin-5-one, a compound with potent antiproliferative activity” (J Med Chem, 2002)
# pIC50: −log10 of the molar value. Starred links: 1 amine or outer side, 2 acyl side, 3 side chain; linkers in the order of their positions; H or OH if unused. Positions of bridges follow the written chain, without caps; N, C: chain ends. Non-standard residues stand in square brackets, D forms with d. Residues, ends and D or L forms follow the SMILES beside them. Chains are numbered I, II in the order given. Actinocin(1to9) = Cc1c2oc3c(C)ccc(C(=O)[*:2])c3nc-2c(C(=O)[*:1])c(N)c1=O; NMeV = CN[C@H](C(=O)O)C(C)C; Sar = CNCC(=O)O
# Legend:
# CCRF-SB [1] = assay: Compound concentration required to reduce the cell proliferation of human acute B-lymphoblastic leukemia CCRF-SB cells by 50%, using MTT method.; assay type: functional, cell-based
# Outline: (§1)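 Leukemia/lymphoma cells in exponential growth resuspended at 1 × 10^5 cells/mL in RPMI 1640 (10% FCS, antibiotics) with serial dilutions of drug (DMSO stock 200 µM diluted in medium). Viability by MTT after 96 h at 37 °C, 5% CO2. Growth expressed as % of untreated controls; IC50 by linear regression. Controls underwent ≥3 rounds of multiplication. Mean of three independent determinations.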
# CCRF-CEM [2] = assay: Compound concentration required to reduce the cell proliferation of human acute T-lymphoblastic leukemia CCRF-CEM cells by 50%, using MTT method.; assay type: functional, cell-based; outline: as §1
# HeLa [3] = assay: Compound concentration required to reduce the cell proliferation of cervix carcinoma Hela cells by 50%, using MTT method.; assay type: functional, cell-based; conditions: Homo sapiens
# Outline: (§2)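 Solid-tumor cells in exponential growth seeded at 5 × 10^4 cells/mL in their own medium with 10% FCS, allowed to adhere 16 h, then serially diluted drug added (DMSO stock 200 µM diluted in medium). MTT viability read 4 days later, 37 °C, 5% CO2. IC50 by linear regression from % of untreated control growth. Three independent determinations.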
# HEp-2 [4] = assay: Compound concentration required to reduce the cell proliferation of larynx carcinoma cells by 50%, using MTT method.; assay type: functional, cell-based; conditions: Homo sapiens; outline: as §2
# MT4 [5] = assay: Compound concentration required to reduce the cell proliferation of human CD4+T cells by 50%, using MTT method.; assay type: functional, cell-based; outline: as §1
# 5637 = assay: Antitumor activity against human bladder carcinoma 5637 cells; assay type: functional, cell-based; outline: as §2
# ACHN = assay: Antitumor activity against human renal adenocarcinoma ACHN cells; assay type: functional, cell-based; outline: as §2
# CCRF-SB [6] = assay: Antitumor activity against human acute B-lymphoblastic leukemia CCRF-SB cells; assay type: functional, cell-based; outline: as §1
# CCRF-CEM [7] = assay: Antitumor activity against human acute T-lymphoblastic leukemia CCRF-CEM cells; assay type: functional, cell-based; outline: as §1
# CRL-7065 cell line = assay: Antitumor activity against human foreskin fibroblasts CRL7065 cells; assay type: functional, cell-based; outline: as §2
# C8166 = assay: Antitumor activity against […] human acute T-lymphoblastic leukemia C8166 cells; assay type: functional, cell-based; outline: as §1
# DU-145 = assay: Antitumor activity against human prostate carcinoma DU145 cells; assay type: functional, cell-based; outline: as §2
# G-361 = assay: Antitumor activity against human skin melanoma G-361 cells; assay type: functional, cell-based; outline: as §2
# HeLa [8] = assay: Antitumor activity against cervix carcinoma Hela cells; assay type: functional, cell-based; conditions: Homo sapiens; outline: as §2
# HEp-2 [9] = assay: Antitumor activity against larynx carcinoma Hep-2 cells; assay type: functional, cell-based; conditions: Homo sapiens; outline: as §2
# HT-29 = assay: Antitumor activity against human colon adenocarcinoma HT-29 cells; assay type: functional, cell-based; outline: as §2
# HepG2 = assay: Antitumor activity against human hepatocellular carcinoma HepG2 cells; assay type: functional, cell-based; outline: as §2
# [10] = Compound concentration required to reduce the cell proliferation of Wild type and Drug- resistant human nasopharyngeal carcinoma KB cells by 50%; assay type: functional, cell-based
# Outline: (§3)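 Cells seeded at 5 × 10^4 cells/mL, adhered 16 h, exposed to serial drug dilutions; MTT after 4 days. IC50 by linear regression versus untreated controls; mean ± SD of three independent determinations.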
# [11] = Compound concentration required to reduce the cell proliferation of Wild type and drug-resistant KB subclones passaged in the presence of etoposide 7 uM by 50%; assay type: functional; conditions: Homo sapiens; outline: as §3
# [12] = Compound concentration required to reduce the cell proliferation of Wild type and Drug- resistant KB subclones passaged in the presence of doxorubicin 0.09 uM by 50%; assay type: functional; conditions: Homo sapiens; outline: as §3
# [13] = Effect on the proliferation Wild -type and Drug- resistant KB subclones passaged uM; assay type: functional, Homo sapiens; outline: as §3
# MT4 [14] = assay: Antitumor activity against human CD4+T cells expressing the TAT gene of HTLV-1 MT-4 cells; assay type: functional, cell-based; outline: as §1
# MOLT-4 = assay: Antitumor activity against human acute T-lymphoblastic leukemia MOLT-4 cells; assay type: functional, cell-based
# MT4 [15] = assay: Antitumor activity against […] human acute T-lymphoblastic leukemia MT-4 cells; assay type: functional, cell-based; outline: as §1
# MCF7 = assay: Antitumor activity against human breast adenocarcinoma MCF-7 cells; assay type: functional, cell-based; outline: as §2
# [16] = (§4) Cytotoxicity for Peripheral blood Lymphocytes; assay type: functional; conditions: Homo sapiens
# Outline: (§5)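 Human PBL from HIV-negative donors, isolated on Ficoll-Hypaque. Resting cells (1 × 10^6/mL) exposed up to 3 days to serial drug dilutions, washed, PHA-stimulated 24 h, diluted to 1 × 10^5/mL with PHA and IL-2, viability read after 6 days at 37 °C. Alternatively, PBL stimulated with PHA (2.5 µg/mL) 24 h, then grown with PHA, IL-2 (50 U/mL) and drug, and viable cells counted at day 6. Mean ± SD, three experiments.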
# [17] = as §4; assay type: functional; conditions: Homo sapiens; outline: as §5; remark: listed apart in the source
# Raji = assay: Antitumor activity against human Burkitt lym phoma Raji cells; assay type: functional, cell-based; outline: as §1
# SK-MEL-28 = assay: Antitumor activity against human skin melanoma […] cells; assay type: functional, cell-based; outline: as §2
# SK-MES-1 = assay: Antitumor activity against human lung squamous carcinoma SK-MES-1 cells; assay type: functional, cell-based; outline: as §2
# [18] = test system: Panel leukemia (Carcinoma cell lines); assay: (§6) Cytotoxicity for lymphoblastoid cell lines; assay type: functional; conditions: Homo sapiens
# WIL2-NS = assay: Anti tumor activity against human splenic B-lympho blastoid Wil2-NS cells; assay type: functional, cell-based; outline: as §1
# Lymphoblastoid cell = assay: as §6; assay type: functional; conditions: Homo sapiens
# [19] = Effect on the proliferation wild-type and drug-resistant KB subclones passaged uM; assay type: functional, Homo sapiens; outline: as §3
# [20] = Effect on the proliferation Wild -type and Drug- resistant KB subclones passaged in the presence of vincristine 0.02 uM; assay type: functional, Homo sapiens; outline: as §3
pIC50 (ACHN),pIC50 (CCRF-SB [6]),pIC50 (CCRF-CEM [7]),pIC50 (C8166),pIC50 (DU-145),pIC50 (G-361),pIC50 (HEp-2 [9]),pIC50 (HT-29),pIC50 (HepG2),pIC50 (Raji),pIC50 (SK-MEL-28),SMILES,pIC50 (CRL-7065 cell line),pIC50 [10],pIC50 [11],pIC50 [12],pIC50 [13],pIC50 (MT4 [14]),pIC50 (MT4 [15]),CC50 [16],CC50 [17],further results
–,–,–,–,–,–,–,–,–,–,–,CC(=O)c1c2nc3c(C(C)=O)cccc3oc-2cc(=O)c1N,–,–,–,–,–,–,–,–,–,pIC50 (CCRF-SB [1]): 6.30; pIC50 (CCRF-CEM [2]): 6.05; pIC50 (HeLa [3]): 5.70; pIC50 (HEp-2 [4]): 5.82; pIC50 (MT4 [5]): 5.74
8.30,8.70,9.00,9.10,8.10,9.00,8.40,8.22,8.00,8.70,8.70,"Cc1c2oc3c(C)ccc(C(=O)N[C@@H]4C(=O)N[C@H](C(C)C)C(=O)N5CCC[C@H]5C(=O)N(C)CC(=O)N(C)[C@@H](C(C)C)C(=O)O[C@@H]4C)c3nc-2c(C(=O)N[C@@H]2C(=O)N[C@H](C(C)C)C(=O)N3CCC[C@H]3C(=O)N(C)CC(=O)N(C)[C@@H](C(C)C)C(=O)O[C@@H]2C)c(N)c1=O [DACTINOMYCIN] (I: T[dV]P[Sar][NMeV] / II: T[dV]P[Sar][NMeV]; ester I:1-I:C, II:1-II:C; linker I:N-II:N via Actinocin(1to9))",8.15,8.30,6.70,6.70,7.30,9.00,9.00,2 nM,5 nM,pIC50 5637: 8.52; pIC50 (HeLa [8]): 8.10; pIC50 (MOLT-4): 9.00; pIC50 (MCF7): 8.22; pIC50 (SK-MES-1): 8.40; CC50 [18]: 3 nM; pIC50 (WIL2-NS): 8.52
7.40,7.52,7.70,7.70,7.52,7.05,7.40,6.82,6.92,7.52,7.22,COc1cccc2c1C(=O)c1c(O)c3c(c(O)c1C2=O)C[C@@](O)(C(=O)CO)C[C@@H]3O[C@H]1C[C@H](N)[C@H](O)[C@H](C)O1 [DOXORUBICIN],6.30,7.22,5.55,5.74,6.40,8.00,8.00,90 nM,40 nM,pIC50 (SK-MES-1): 7.52; CC50 (Lymphoblastoid cell): 20 nM
–,–,–,–,–,–,–,–,–,–,–,COc1cc([C@@H]2c3cc4c(cc3[C@@H](O[C@@H]3O[C@@H]5CO[C@@H](C)O[C@H]5[C@H](O)[C@H]3O)[C@H]3COC(=O)[C@H]23)OCO4)cc(OC)c1O [ETOPOSIDE],–,6.22,< 4.70,< 4.70,–,–,–,–,–,pIC50 [19]: 5.21
–,–,–,–,–,–,–,–,–,–,–,CC[C@]1(O)C[C@H]2CN(CCc3c([nH]c4ccccc34)[C@@](C(=O)OC)(c3cc4c(cc3OC)N(C=O)[C@H]3[C@@](O)(C(=O)OC)[C@H](OC(C)=O)[C@]5(CC)C=CCN6CC[C@]43[C@@H]65)C2)C1 [VINCRISTINE],–,8.22,7.30,6.15,–,–,–,–,–,pIC50 [20]: 6.70
